Bioassay records deposited in PubChem by several laboratories.
In the library only some 2.4% were active in any assay of this set; here they are far more common.
Myeloid diff MLP – myeloid differentiation induction | ER-HoxA9 myeloid progenitors, lysozyme-GFP differentiation, flow cytometry | AID 624256 | actives 1% (n = 360,000) | calls only at 10 µM;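 active = normalized GFP-positive differentiation at or above the plate's own cutoff, the solvent-only control mean plus 3 SD; inconclusive = no clear call, values can overlap the other calls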;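 also: cells exposed to compound for four days before flow analysis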
MIN6 prolif – inducers of beta-cell replication in MIN6 cells; MIN6 cells proliferation, ATPlite luminescence, 48 h; cells starved in 0.2% serum; 100% = growth in 10% serum; proliferation, % at 10 µM; actives 0.29% (n = 330,000); AID 2380;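 active = compounds whose signal lies at least 3.5 SD above the mean of all wells on their plate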;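 also: 0% = DMSO-treated cells in low-serum medium and 100% = 10% serum control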
CendR NRP1 mod – NRP-1/CendR interaction modulation. AID 602438. actives 0.85% (n = 360,000). inhibition, % at 25 µM. O14786. FAM-RPARPAR peptide binding to NRP-1, fluorescence polarization;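 active = inhibition or corrected inhibition above about 18%, plus a signal ratio from 0.5 to 1.5, limit read from the data, passing the limit was not always enough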
SENP1 inh – blocks the human SENP1 SUMO protease catalytic domain. Q9P0U3. inhibition, % at 10 µM. recombinant SENP1 catalytic domain, CyPet-SUMO1-YPet FRET cleavage. actives 0.21% (n = 360,000);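 active = inhibition at least 30% at 10 µM, raw YFP signal under a set limit, fluorescence ratio 0.5 to 1.5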;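 also: 0% = enzyme with DMSO and 100% = no enzyme wells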
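material = recombinant human SENP1 catalytic domain, His6-tagged | quantity = 20 pM enzyme | reagent = 25 nM SUMO1 FRET substrate | compound dosing = 10 µM single point, 0.5% DMSO | timing = 50 min enzyme reaction, room temperature, light-protected | detection = FRET, CFP and YFP emission | control set = no-enzyme low, enzyme-DMSO high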
DAGLB inh – diacylglycerol lipase beta (human) inhibition | Q8NCG7 | HEK293T DAGLB membrane lysate, EnzChek fluorogenic substrate | inhibition, % at 5.17 µM | actives 0.059% (n = 340,000); in the data active = inhibition above about 34%;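 also: 0% = enzyme with vehicle and 100% = wells lacking enzyme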
Target sequence (Q8NCG7 whole entry, looked up): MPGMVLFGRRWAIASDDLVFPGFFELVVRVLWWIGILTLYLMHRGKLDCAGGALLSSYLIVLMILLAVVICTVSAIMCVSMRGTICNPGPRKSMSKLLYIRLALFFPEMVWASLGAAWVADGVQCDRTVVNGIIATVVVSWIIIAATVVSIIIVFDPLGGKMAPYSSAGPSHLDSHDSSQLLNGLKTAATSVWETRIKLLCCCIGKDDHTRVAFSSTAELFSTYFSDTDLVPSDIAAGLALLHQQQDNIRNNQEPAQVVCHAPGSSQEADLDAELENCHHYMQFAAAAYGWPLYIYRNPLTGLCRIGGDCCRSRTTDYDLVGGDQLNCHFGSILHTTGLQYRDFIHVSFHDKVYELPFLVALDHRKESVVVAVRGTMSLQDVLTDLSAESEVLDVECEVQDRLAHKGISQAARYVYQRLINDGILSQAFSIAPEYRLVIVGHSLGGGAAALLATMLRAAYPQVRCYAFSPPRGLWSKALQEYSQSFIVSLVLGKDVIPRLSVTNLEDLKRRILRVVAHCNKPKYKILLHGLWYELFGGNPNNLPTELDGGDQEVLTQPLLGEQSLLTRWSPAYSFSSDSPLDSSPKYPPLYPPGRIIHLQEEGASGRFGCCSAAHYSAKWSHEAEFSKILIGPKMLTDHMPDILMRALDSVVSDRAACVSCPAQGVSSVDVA
MT1-MMP act inh – blocks activation of human MT1-MMP. P50281. HT1080 RFP-PRO-GFP cells, GFP/RFP ratio fluorescence, overnight; percent of plate control window, DMSO zero. GFP/RFP ratio change, % at 20 µM. actives 0.061% (n = 360,000);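 active = GFP/RFP ratio change of at least 30% with cell ATP level not reduced by more than half and red fluorescence within 50% of control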
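Assay system: HT1080 RFP-PRO-GFP cells. Benchmarks: DMSO vehicle wells and RFP-L50D-GFP reporter cell wells. Times: overnight cell settling, then overnight compound exposure, 37 °C, 5% CO2. Compound: 20 µM single dose, 1% DMSO. Read-out basis: GFP/RFP fluorescence ratio.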
The depositor's hits bear a star; i = inactive; u = inconclusive; x = not tested or not shown; + = active, no number.

SMILES	Myeloid diff MLP	MIN6 prolif	CendR NRP1 mod	SENP1 inh	DAGLB inh	MT1-MMP act inh
CC1CCC(NC(=O)CSc2nncn2C)CC1 (stereo unspecified)	i	1	23*	-2	-2	2
COCCNS(=O)(=O)c1cc(C(=O)O)ccc1OC	i	-1	14	2	-1	0
Nc1ccc2nc(-c3ccccc3)[nH]c2c1	+	-5	8	-23	1	11
CCCCc1n[nH]c2c1/C(=N/O)CC(C)(C)C2	i	-2	11	1	-1	3
CNC(=S)NNC(=O)c1ccccc1Cl	i	-3	25*	0	x	2
O=C(Nc1ccnn1C1CCN(C(=O)c2ccc(F)c(Cl)c2)CC1)C1CC1	i	-1	9	0	1	0
CCOC(=O)[C@H]1[C@H]2COc3ccccc3[C@@H]2N2C(=O)[C@@H](C)NC(=O)[C@@]12C	i	-1	28*	2	-1	0
CCOc1ccccc1Oc1cn[nH]c1-c1ccc(OCC(=O)NN)cc1O	+	0	1	1	3	2
ClCC1=Nc2cccc3cccc(c23)N1	x	-6	x	x	x	x
CC1(OC(=O)CCc2ccccc2)C(=O)C=C2C=C(c3ccc(C#N)cc3)N(CC3CC3)C=C2C1=O (stereo unspecified)	i	1	18	-63	4	-3
CCn1c(=NC(=O)CS(=O)(=O)c2ccc(F)cc2)sc2cccc(OC)c21	+	-7	-16	-26	-4	4
C/C(=N/Nc1ccc([N+](=O)[O-])cc1)c1c[nH]c2ccccc12	+	0	-179	-19	27	-62
O=C(CCc1ccc(O)cc1)NN=Cc1ccc2c(c1)OCO2	+	x	6	2	1	3
CCOC(=O)c1cc(-c2ccccc2)sc1NC(=S)Nc1cccc(C)n1	i	-1	43*	-3	-4	4
CC(=O)Nc1cc2c3c(cccc3c1)-c1ccccc1-2	+	x	9	-33	-3	-148
O=C1c2ccc(-c3ccc4c(c3)C(=O)N(CCCO)C4=O)cc2C(=O)N1CCCO	i	2	-7	0	0	2
CC(C)(C)c1ccc(OCCC(=O)NNC(=O)c2ccccc2)cc1	i	2	5	-1	-3	-3
O=C(Nc1ccc2c(c1)OCO2)C1CC(c2cccc(Br)c2)=NO1 (stereo unspecified)	i	0	-3	-1	-1	4
CN(c1ccc(C(=O)N2CCN(Cc3ccccc3)CC2)cc1)S(=O)(=O)c1ccccc1	+	-1	2	3	0	2
CC(=O)c1cccc2c1OC(C)C(=O)N2Cc1ccc(Cl)cc1 (stereo unspecified)	i	x	2	3	x	-1
COC(=O)c1ccc(NC(=O)Nc2ccccc2F)cc1	i	-3	21	1	-3	1
COc1ccc(NC(=O)c2ccc(OC)c(S(=O)(=O)N3CCCCC3C)c2)cn1 (stereo unspecified)	i	3	27*	-1	-3	-3
Cc1ccsc1C1CC(=O)Nc2ccccc2S1 (stereo unspecified)	+	-2	-11	0	1	-1
COc1ccc(-c2cc(C(=O)NCc3ccc(Cl)cc3)no2)cc1OC	i	-3	-10	4	-1	8
O=C(CCC1CCN(C(=O)Cc2c(F)cccc2F)CC1)NC1CC1	i	-1	16	1	-1	-4
SMILES	Myeloid diff MLP	MIN6 prolif	CendR NRP1 mod	SENP1 inh	DAGLB inh	MT1-MMP act inh
O=[N+]([O-])c1ccc(N2CCN(Cc3ccccc3)CC2)c2c1no[n+]2[O-]	x	x	-20	36*	15	-180
COc1ccc2c(CC(=O)N3CCN(S(=O)(=O)c4ccc(F)cc4)CC3)coc2c1	+	-3	0	0	-1	-6
CCSc1nnc2ccc(-c3ccc(OC)c(OC)c3)nn12	+	-1	7	-2	1	3
COc1ccc(/C=N/NC(=O)c2cccc(NC(=O)c3ccccc3Cl)c2)c(OC)c1	i	1	32*	-3	-3	2
Cc1c(C(=O)Nc2ccc(S(=O)(=O)NCC3CCCO3)cc2)cccc1[N+](=O)[O-] (stereo unspecified)	i	2	38*	2	-1	3
CC(C)n1nnnc1C1c2ccccc2C(=O)N1CCCn1ccnc1 (stereo unspecified)	u	x	1	3	x	4
NC(=O)COC(=O)c1c2c(nc3ccccc13)CCC2	i	2	20*	-20	2	-8
O=C(Nc1ccccc1)Nc1nnc(-c2ccccc2)o1	i	0	40*	1	1	-1
CC(=O)Nc1cc[n+](C(C)C(=O)c2ccc(Br)cc2)cc1 (stereo unspecified)	+	-3	0	3	1	7
O=C(CSc1nc2ccccc2c(=O)n1-c1ccc(F)cc1F)Nc1ccc2c(c1)CCC2	i	-3	22*	3	-12	-6
CNC(=O)c1cc(C(=O)c2ccc(C(F)(F)F)cc2)c[nH]1	+	-4	7	-2	0	2
Cc1ccc(C(=O)NC(=S)N2CCN(C)CC2)cc1Br	i	4	2	0	2	1
COc1ccccc1CNc1ccc(CNc2ncn[nH]2)cc1	i	0	-3	-2	0	2
CC1(C)OC(=O)C=C[C@]2(C)[C@H]3CC[C@@]4(C)[C@H](C(=O)O)OC(=O)[C@H]5O[C@]54[C@]3(C)C(=O)C[C@@H]12	i	0	22*	0	-1	3
Cc1c(Cl)cnc(NC(=O)COC(=O)[C@H](C)NC(=O)c2ccccc2)c1Cl	i	-2	26*	-3	-3	0
CCCNC(=O)Cn1c(=O)/c(=C\c2ccc(-c3ccc([N+](=O)[O-])cc3)o2)s/c1=C\C(=O)C(C)(C)C	+	x	135	-26	-16	-165
